Source: PubChem
Sampled rows, rich in hits. Any-hit rate of the full collection: about 2.2%.
PGC1a acetyl inh – modulators of PGC1a acetylation; U2OS PGC1a acetylation, AlphaScreen anti-acetyl-lysine; with virally co-expressed GCN5 acetyltransferase; inhibition, % at 15.6 µM; AID 651687; hit rate 0.17% among 350,000;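 active = every replicate shows inhibition of at least 40%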
SIRT5 inh – blocks human SIRT5 desuccinylation of peptide | Q9NXA8 | Purified SirT5, succinyl-peptide AMC, trypsin-coupled fluorescence | inhibition, % at 15 µM | hit rate 1.1% among 330,000 | AID 652115; in the data active = inhibition above about 15%
Target sequence (Q9NXA8 whole entry, looked up): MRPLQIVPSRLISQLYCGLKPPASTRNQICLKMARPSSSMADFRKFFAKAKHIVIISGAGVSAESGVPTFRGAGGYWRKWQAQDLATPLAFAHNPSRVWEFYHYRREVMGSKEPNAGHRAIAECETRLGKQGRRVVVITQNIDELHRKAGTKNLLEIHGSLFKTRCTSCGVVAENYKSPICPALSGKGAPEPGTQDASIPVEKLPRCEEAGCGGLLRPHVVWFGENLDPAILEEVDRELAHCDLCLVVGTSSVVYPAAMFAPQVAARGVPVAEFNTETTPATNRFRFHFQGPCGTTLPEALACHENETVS
FN deposition inh – fibronectin deposition inhibition. AH1F fibroblasts, Alexa488-fibronectin deposition fluorescence, overnight. inhibition, % at 12.6 µM. hit rate 0.086% among 350,000;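 active = mean inhibition across replicates of 30% or more, regardless of how many single replicates reach that level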
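Test system: AH1F fibroblast monolayer depositing Alexa488-labelled fibronectin into matrix. Input: 10000 cells per well. Technique: fluorescence, ex 485 nm, em 525 nm. Buffer or medium: DMEM plus 2% serum, read in PBS. Timing: 1 h cell adhesion before compound, then overnight fibronectin incubation. Compound: single dose, pinned. Read-out basis: inhibition from reduced deposited-fibronectin fluorescence.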
FGF22 binding – shifts melting point of recombinant human FGF22; activity (Tm shift, normalised), % at 9.99 µM; hit rate 1.5% among 340,000; recombinant FGF22 thermal shift, SYPRO orange fluorescence; percent of sucrose octasulfate shift, DMSO zero; Q9HCT0;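 active = mean Tm shift, scaled 0 neutral to 100 positive control, at about 1.3% or above, every replicate too, limit read from the data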
Target sequence (Q9HCT0 whole entry, looked up): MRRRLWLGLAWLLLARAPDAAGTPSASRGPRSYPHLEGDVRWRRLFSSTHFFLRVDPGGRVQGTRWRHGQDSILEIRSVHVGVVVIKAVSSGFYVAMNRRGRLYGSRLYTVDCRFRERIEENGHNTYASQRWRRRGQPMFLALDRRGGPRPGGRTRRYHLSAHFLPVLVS
ERAP1 inh – ERAP1 (human) enzyme inhibition | recombinant ERAP1, Leu-AMC fluorescence, 60 min | inhibition, % at 10.7 µM | hit rate 0.15% among 340,000 | AID 652197;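 active = mean replicate inhibition of at least 30%, or all replicates individually reaching that 30% level; inactive = mean below 30% and not every replicate reaching it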
Of the large screens only hits and unclear results are named; the others gave an inactive call.

COC(=O)[C@@]1(Cc2ccc(F)cc2)[C@H]2c3cc(C(=O)N4CCCC4)n(Cc4cc(F)cc5c4OCOC5)c3C[C@H]2CN1C(=O)c1ccccc1	SIRT5 inh 22.3 (no result: PGC1a acetyl inh, ERAP1 inh)
C[C@H](CO)N1C[C@H](C)[C@@H](CN(C)C(=O)Cc2ccccc2)OCCCC[C@H](C)Oc2ccc(NC(=O)Nc3ccc(F)cc3)cc2C1=O	none (no result: FN deposition inh)
COc1ccc(NC(=O)CN2CCN(c3ccccc3F)CC2)cc1	none (no result: SIRT5 inh, FN deposition inh, FGF22 binding, ERAP1 inh)
O=C(O)Cn1c2c(c3ccccc31)CSc1ccc(Cl)cc1-2	FGF22 binding 1.9 (no result: PGC1a acetyl inh)
CCOCc1c(C(=O)Nc2ccc(OC)nc2)oc2ccccc12	ERAP1 inh 55
O=C(CSc1nnc(-c2ccco2)o1)N1CCN(c2ccccc2)CC1	FGF22 binding 43.0
CCOc1cc(/C=C2\C(=N)N3N=C(S(C)(=O)=O)SC3=NC2=O)ccc1OCCOc1cccc(OC)c1	SIRT5 inh 17 (no result: PGC1a acetyl inh)
Oc1ccc(/C=N/n2cc(-c3ccccc3)[nH]c2=S)cc1	FGF22 binding 43.5
CCCn1c(SCCN2CCOCC2)nc2c1c(=O)n(C)c(=O)n2C	none
CN(C)c1ccc(/C=C2/SC(=O)N(CCN=C3NS(=O)(=O)c4ccccc43)C2=O)cc1	SIRT5 inh 18
C[C@H](CO)N1C[C@H](C)[C@@H](CN(C)C)Oc2ccc(NC(=O)Nc3ccc(F)cc3)cc2CC1=O	none (no result: FN deposition inh)
COc1ccc(Cl)cc1C(=O)NNC(=O)CCNC(=O)c1ccccc1	FGF22 binding 44.1 (no result: SIRT5 inh)
CC(=O)N(C1=C(Cl)C(=O)c2ccccc2C1=O)C1CCCCC1	FN deposition inh 79.7, ERAP1 inh 68.3
COC(=O)[C@@H](NC(=O)/C=C/c1ccc(OC)cc1)C(C)C	FGF22 binding 43
O=C(Cc1ccc(Cl)cc1)Nc1ccc(CN2CCCCC2)cc1	SIRT5 inh 80 (no result: PGC1a acetyl inh, ERAP1 inh)
Cc1ccc(-c2nnn(CC(=O)N(Cc3ccco3)C(C(=O)NC(C)(C)C)c3ccc(C)o3)n2)o1 (stereo not given)	SIRT5 inh 18
COc1cccc(NC(=S)/C(=C(\[O-])c2cc(C)n(-c3ccccc3F)c2C)[n+]2ccc(N(C)C)cc2)c1	FGF22 binding 43 (no result: PGC1a acetyl inh)
Cc1ccc(S(=O)(=O)N(C)C[C@@H]2Oc3ccc(NC(=O)Nc4ccc(C(F)(F)F)cc4)cc3C(=O)N([C@@H](C)CO)C[C@@H]2C)cc1	FGF22 binding 2.8 (no result: FN deposition inh)
Cc1c(NC(=O)CN2C(=O)c3ccc([N+](=O)[O-])cc3C2=O)c(=O)n(-c2ccccc2)n1C	none (no result: SIRT5 inh, FN deposition inh)
C[C@@H]1CN([C@@H](C)CO)C(=O)c2cccc(NC(=O)Nc3ccccc3)c2O[C@@H]1CN(C)Cc1ccc(C(F)(F)F)cc1	SIRT5 inh 103 (no result: PGC1a acetyl inh, FN deposition inh)
O=S(=O)(c1ccccc1)N1CCN=C1SCc1ccccc1	none (no result: PGC1a acetyl inh)
O=C(CSc1cccc[n+]1[O-])N1CCCCCC1	none (no result: SIRT5 inh)
O=C(CSc1nnc(COc2cccc3cccnc23)o1)N1CCCC1	none
Cc1cc(C(=O)Nc2cccc3c2O[C@H](CN(C)S(=O)(=O)c2ccc(F)cc2)[C@H](C)CN([C@H](C)CO)C3=O)n(C)n1	none (no result: FN deposition inh)
COC(=O)C[C@H]1CC[C@@H]2[C@@H](COc3ccc(NC(=O)Cc4cccs4)cc3C(=O)N2C)O1	FN deposition inh 40 (no result: PGC1a acetyl inh)
CCCCOP(=O)(c1ccc(N(C)C)cc1)C(O)c1ccc(OC)cc1 (stereo not given)	PGC1a acetyl inh 82
CN1C(=O)c2cc(NC(=O)c3cccs3)ccc2OC[C@H]2O[C@H](CC(=O)N3CCOCC3)CC[C@@H]21	SIRT5 inh 17
O=C(NC1CCCC1)C(c1ccccc1)N(C(=O)c1csnn1)C1CCCC1 (stereo not given)	none (no result: PGC1a acetyl inh)
